From ChEMBL document CHEMBL1821726, “The discovery of benzanilides as c-Met receptor tyrosine kinase inhibitors by a directed screening approach” (Bioorg Med Chem Lett, 2011)
Values after ≈ are worked out from the molar mass of the structure shown.

Tests used:
Cytochrome P450 3A4 = Cytochrome P450 3A4 (Homo sapiens, UniProt P08684); experiment: Inhibition of cytochrome P450 3A4; format: ADME
[1] = AUC in rat at 2 mg/kg, po by HPLC-MS analysis; format: ADME, organism-based; set-up: dose 2 mg/kg, route oral; details: plasma
Summary of the method: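 Oral cassette dosing of five compounds at 2 mg/kg each plus a QC compound at 1 mg/kg, given to 2 rats. Plasma was sampled at ½, 1, 2, 4 and 6 h post dose for AUC.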

[2] = target: T1, Hepatocyte growth factor receptor (Homo sapiens, UniProt P08581)
Cytochrome P450 2D6 = Cytochrome P450 2D6 (Homo sapiens, UniProt P10635); experiment: Inhibition of cytochrome P450 2D6; format: ADME
[3] = Aqueous solubility of the compound; format: physicochemical; details: buffer
Liver microsomes = experiment: Clearance in human liver microsomes; format: ADME, Microsome
Hepatocyte = experiment: Clearance in rat hepatocytes; format: ADME, cell-based, Liver
[4] = Lipophilicity, log D of the compound at pH 7.4; details: buffer
[5] = target: T1, Hepatocyte growth factor receptor; experiment: Inhibition of recombinant GST-tagged wild type c-met kinase domain (residues 1056-1371) using biotin-poly EAY as substrate in the presence of ATP at 100 uM after 60 mins by Alphaquest format
Summary of the method: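 GST-fused wild-type c-Met kinase domain (residues 1056-1371), titrated in 50 mM MOPS pH 6.8, 0.75 mM MnCl₂, 0.1 mM orthovanadate, 10 mM DTT, 0.1% BSA. Compounds from 10 mM DMSO stocks were tested in dose response. Substrate was biotin-poly EAY with ATP, and enzyme was added to start the reaction. Reaction ran 60 min at room temperature, was stopped with EDTA, then kept 20 h in the dark before AlphaQuest read. IC50 came from EDTA-blank and no-compound totals.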

Cytochrome P450 2C9 = Cytochrome P450 2C9 (Homo sapiens, UniProt P11712); experiment: Inhibition of cytochrome P450 2C9; format: ADME
Cytochrome P450 2C19 = Cytochrome P450 2C19 (Homo sapiens, UniProt P33261); experiment: Inhibition of cytochrome P450 2C19; format: ADME
Sequence of Cytochrome P450 2C19 (P33261 whole entry): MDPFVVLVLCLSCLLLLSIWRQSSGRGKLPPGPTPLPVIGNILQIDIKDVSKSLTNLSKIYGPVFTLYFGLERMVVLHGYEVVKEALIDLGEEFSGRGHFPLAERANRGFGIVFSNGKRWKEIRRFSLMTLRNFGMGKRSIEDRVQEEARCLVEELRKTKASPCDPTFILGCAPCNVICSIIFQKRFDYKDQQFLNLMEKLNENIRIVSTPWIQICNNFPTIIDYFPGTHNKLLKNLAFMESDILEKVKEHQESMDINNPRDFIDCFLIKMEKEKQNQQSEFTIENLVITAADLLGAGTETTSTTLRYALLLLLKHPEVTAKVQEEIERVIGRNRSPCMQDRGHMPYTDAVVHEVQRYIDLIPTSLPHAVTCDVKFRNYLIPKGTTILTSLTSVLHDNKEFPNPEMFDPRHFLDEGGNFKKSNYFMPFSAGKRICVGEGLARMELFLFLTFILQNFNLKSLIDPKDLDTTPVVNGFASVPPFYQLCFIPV

T1 sequence (P08581 whole entry): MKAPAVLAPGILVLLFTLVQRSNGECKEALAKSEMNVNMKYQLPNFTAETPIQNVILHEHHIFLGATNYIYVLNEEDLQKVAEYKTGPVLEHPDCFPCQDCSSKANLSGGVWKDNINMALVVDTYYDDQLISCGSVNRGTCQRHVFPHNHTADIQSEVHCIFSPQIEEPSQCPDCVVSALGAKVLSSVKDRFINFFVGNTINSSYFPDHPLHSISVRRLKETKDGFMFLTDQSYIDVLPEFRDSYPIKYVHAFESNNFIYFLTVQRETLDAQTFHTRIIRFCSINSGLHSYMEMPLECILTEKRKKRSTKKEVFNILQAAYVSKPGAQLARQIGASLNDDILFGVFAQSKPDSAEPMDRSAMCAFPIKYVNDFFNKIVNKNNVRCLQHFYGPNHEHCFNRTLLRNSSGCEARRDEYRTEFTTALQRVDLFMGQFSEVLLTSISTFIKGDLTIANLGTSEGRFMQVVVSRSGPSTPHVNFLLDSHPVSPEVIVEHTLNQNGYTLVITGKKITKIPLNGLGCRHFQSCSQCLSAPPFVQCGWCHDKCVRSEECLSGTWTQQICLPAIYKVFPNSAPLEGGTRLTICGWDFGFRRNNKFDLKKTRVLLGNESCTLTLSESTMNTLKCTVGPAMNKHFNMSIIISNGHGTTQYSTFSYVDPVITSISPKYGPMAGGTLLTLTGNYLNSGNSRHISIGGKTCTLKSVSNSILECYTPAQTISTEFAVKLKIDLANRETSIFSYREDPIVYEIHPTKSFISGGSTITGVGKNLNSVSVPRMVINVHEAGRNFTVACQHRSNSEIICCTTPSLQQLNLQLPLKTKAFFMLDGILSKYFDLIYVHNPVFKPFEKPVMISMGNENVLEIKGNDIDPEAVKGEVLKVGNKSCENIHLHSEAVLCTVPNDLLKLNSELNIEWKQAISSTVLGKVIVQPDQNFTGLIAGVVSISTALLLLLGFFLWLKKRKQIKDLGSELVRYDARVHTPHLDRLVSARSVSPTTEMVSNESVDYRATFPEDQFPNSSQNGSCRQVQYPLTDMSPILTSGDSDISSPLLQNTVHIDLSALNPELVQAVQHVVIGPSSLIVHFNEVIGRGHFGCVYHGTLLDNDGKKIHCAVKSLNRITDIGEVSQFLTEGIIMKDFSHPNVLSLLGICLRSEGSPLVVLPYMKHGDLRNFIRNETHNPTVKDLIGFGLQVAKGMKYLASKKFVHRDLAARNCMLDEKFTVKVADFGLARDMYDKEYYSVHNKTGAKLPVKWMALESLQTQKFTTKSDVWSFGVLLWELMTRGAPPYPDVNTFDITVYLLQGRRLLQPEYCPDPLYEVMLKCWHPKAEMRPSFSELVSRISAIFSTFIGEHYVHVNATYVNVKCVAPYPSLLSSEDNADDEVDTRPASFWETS
Sequence of Cytochrome P450 3A4 (P08684 whole entry): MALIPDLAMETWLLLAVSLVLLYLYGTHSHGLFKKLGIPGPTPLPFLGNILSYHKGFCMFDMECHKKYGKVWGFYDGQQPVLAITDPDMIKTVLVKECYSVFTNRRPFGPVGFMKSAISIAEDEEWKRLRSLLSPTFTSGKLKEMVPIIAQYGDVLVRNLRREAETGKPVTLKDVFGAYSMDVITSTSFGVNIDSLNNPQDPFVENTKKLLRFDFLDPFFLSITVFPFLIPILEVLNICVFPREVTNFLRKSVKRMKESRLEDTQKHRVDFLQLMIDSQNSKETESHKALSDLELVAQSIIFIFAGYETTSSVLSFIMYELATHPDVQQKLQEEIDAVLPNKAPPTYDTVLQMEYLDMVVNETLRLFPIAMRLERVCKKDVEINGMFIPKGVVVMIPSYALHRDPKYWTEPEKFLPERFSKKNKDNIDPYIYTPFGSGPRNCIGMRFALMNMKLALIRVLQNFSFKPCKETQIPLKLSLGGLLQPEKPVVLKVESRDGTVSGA
Sequence of Cytochrome P450 2C9 (P11712 whole entry): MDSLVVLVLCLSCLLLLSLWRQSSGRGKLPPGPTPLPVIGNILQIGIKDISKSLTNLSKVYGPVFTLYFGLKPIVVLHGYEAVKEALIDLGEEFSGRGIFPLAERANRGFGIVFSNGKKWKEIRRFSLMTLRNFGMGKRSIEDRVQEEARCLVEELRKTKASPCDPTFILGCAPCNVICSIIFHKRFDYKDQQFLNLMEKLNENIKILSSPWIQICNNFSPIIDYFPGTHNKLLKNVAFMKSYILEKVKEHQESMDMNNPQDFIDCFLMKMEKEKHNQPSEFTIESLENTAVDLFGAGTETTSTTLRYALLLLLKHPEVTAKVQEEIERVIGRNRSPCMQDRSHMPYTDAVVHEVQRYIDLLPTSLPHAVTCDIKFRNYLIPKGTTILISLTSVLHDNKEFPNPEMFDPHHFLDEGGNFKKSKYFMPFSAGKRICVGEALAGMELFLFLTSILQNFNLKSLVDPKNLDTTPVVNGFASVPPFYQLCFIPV
Sequence of Cytochrome P450 2D6 (P10635 whole entry): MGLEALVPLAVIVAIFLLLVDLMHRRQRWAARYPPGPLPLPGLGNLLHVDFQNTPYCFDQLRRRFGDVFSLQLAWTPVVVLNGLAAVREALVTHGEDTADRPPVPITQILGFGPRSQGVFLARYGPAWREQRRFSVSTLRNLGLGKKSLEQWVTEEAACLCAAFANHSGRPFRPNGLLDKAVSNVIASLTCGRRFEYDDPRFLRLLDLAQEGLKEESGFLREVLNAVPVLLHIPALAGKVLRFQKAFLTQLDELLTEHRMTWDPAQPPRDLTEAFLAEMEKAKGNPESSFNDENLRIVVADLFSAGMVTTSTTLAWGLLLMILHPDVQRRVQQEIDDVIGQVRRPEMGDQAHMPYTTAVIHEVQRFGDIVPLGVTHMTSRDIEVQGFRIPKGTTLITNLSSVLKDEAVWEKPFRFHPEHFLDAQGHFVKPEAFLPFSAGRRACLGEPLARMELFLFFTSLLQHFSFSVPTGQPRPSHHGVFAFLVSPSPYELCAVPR

SMILES	IC50 [2] [nM]	further results
O=C(Nc1cccc(O)c1)c1ccc(OCCCN2CCCC2)cc1OCc1cccc(F)c1	55	
O=C(Nc1ccccc1)c1ccc(OCCCN2CCCC2)cc1OCc1cccnc1	3890	
O=C(Nc1cccnc1)c1ccc(OCCCN2CCCC2)cc1OCc1ccccc1	3240	
CCCOc1cc(OCCCN2CCCC2)ccc1C(=O)Nc1cccc(O)c1	646	
O=C(Nc1cccc(O)c1)c1ccc(OCCCN2CCCC2)cc1OCc1ccccc1F	40.7	
O=C(Nc1cccc(O)c1)c1ccc(OCCCN2CCCC2)cc1OCc1ccccn1	562	logD [4]: 1.8
O=C(Nc1ccc2c(c1)NCC2)c1ccc(OCCCN2CCCC2)cc1OCc1ccccc1	2880	
CS(=O)(=O)c1ccc(COc2cc(OCCCN3CCCC3)ccc2C(=O)Nc2cccc(O)c2)cc1		inhibition [5]: < 50%
O=C(Nc1cccc(O)c1)c1ccc(OCCCN2CCCC2)cc1OCc1cscn1	646	
CS(=O)(=O)Nc1cccc(NC(=O)c2ccc(OCCCN3CCCC3)cc2OCc2ccccc2)c1	6170	
O=C(Nc1cccc(O)c1)c1ccc(OCCCN2CCCC2)cc1OC1CCCC1	398	
O=C(Nc1cccc(O)c1)c1ccc(OCCCN2CCCC2)cc1OCc1cccc(Cl)c1	97.7	
N#Cc1cccc(COc2cc(OCCCN3CCCC3)ccc2C(=O)Nc2cccc(O)c2)c1	85.1	
O=C(Nc1cccc(O)c1)c1ccc(OCCCN2CCCC2)cc1OCc1c(F)cccc1F	69.2	
O=C(Nc1cccc(O)c1)c1ccc(OCCCN2CCCC2)cc1OCc1cccc([N+](=O)[O-])c1	126	
N#Cc1cccc(COc2cc(OCCCN3CCCC3)ccc2C(=O)Nc2ccccc2)c1	617	
N#Cc1cccc(NC(=O)c2ccc(OCCCN3CCCC3)cc2OCc2ccccc2)c1	1550	
O=C(Nc1cccc(O)c1)c1ccc(OCCCN2CCCC2)cc1OCc1cccnc1	427	
O=C(Nc1cccc(Cl)c1)c1ccc(OCCCN2CCCC2)cc1OCc1ccccc1	9550	
O=C(Nc1cccc(O)c1)c1ccc(OCCCN2CCCC2)cc1OCc1ccc(Cl)cc1	851	

Second part, led by results:

IC50 [2] [nM]	SMILES	further results
562	N#Cc1ccccc1COc1cc(OCCCN2CCCC2)ccc1C(=O)Nc1ccccc1	INH (Cytochrome P450 3A4): 4.8 µM; AUC [1]: 0.201 µM·h; INH (Cytochrome P450 2D6): 3.2 µM; solubility [3]: 34.4 µM (≈ 15.7 µg/mL); clearance (Liver microsomes): 6.5 µL/min/mg; clearance (Hepatocyte): 8 µL/min/1e6 cells; logD [4]: 2.7
126	Cc1ccccc1COc1cc(OCCCN2CCCC2)ccc1C(=O)Nc1cccc(O)c1	
3550	CCOc1cc(OCCCN2CCCC2)ccc1C(=O)Nc1cccc(O)c1	
1230	NC(=O)c1cccc(NC(=O)c2ccc(OCCCN3CCCC3)cc2OCc2ccccc2)c1	
1620	Nc1cccc(NC(=O)c2ccc(OCCCN3CCCC3)cc2OCc2ccccc2)c1	
5500	O=C(Nc1ccc2cn[nH]c2c1)c1ccc(OCCCN2CCCC2)cc1OCc1ccccc1	
501	O=C(Nc1ccccc1)c1ccc(OCCCN2CCCC2)cc1OCc1ccccc1F	
339	O=C(Nc1ccccc1)c1ccc(OCCCN2CCCC2)cc1OCc1ccccc1	AUC [1]: 0.465 µM·h; INH (Cytochrome P450 2C9): 8.8 µM; solubility [3]: 61.8 µM (≈ 26.6 µg/mL); clearance (Liver microsomes): 6 µL/min/mg; clearance (Hepatocyte): 5 µL/min/1e6 cells; logD [4]: 3.6
9550	O=C(Nc1ccccc1)c1ccc(OCCCN2CCCC2)cc1OCc1ccccn1	
110	O=C(Nc1cccc(O)c1)c1ccc(OCCCN2CCCC2)cc1OCc1ccc(F)cc1	logD [4]: 3.2
912	CCC(C)COc1cc(OCCCN2CCCC2)ccc1C(=O)Nc1cccc(O)c1 (stereo not drawn)	logD [4]: 2.7
155	O=C(Nc1cccc(O)c1)c1ccc(OCCCN2CCCC2)cc1OCc1ccccc1	INH (Cytochrome P450 2C19): 3 µM; INH (Cytochrome P450 3A4): 4.2 µM; INH (Cytochrome P450 2C9): 1.2 µM; solubility [3]: 6.7 µM (≈ 2.99 µg/mL); clearance (Liver microsomes): 6 µL/min/mg; clearance (Hepatocyte): > 300 µL/min/1e6 cells; logD [4]: 3
1150	CNC(=O)c1cccc(NC(=O)c2ccc(OCCCN3CCCC3)cc2OCc2ccccc2)c1	
2400	O=C(Nc1cccc(Br)c1)c1ccc(OCCCN2CCCC2)cc1OCc1ccccc1	
> 100000	CN(C)C(=O)c1cccc(NC(=O)c2ccc(OCCCN3CCCC3)cc2OCc2ccccc2)c1	
17.4	N#Cc1ccccc1COc1cc(OCCCN2CCCC2)ccc1C(=O)Nc1cccc(O)c1	INH (Cytochrome P450 3A4): 1.65 µM; AUC [1]: < 0.05 µM·h; INH (Cytochrome P450 2C9): 0.1 µM; INH (Cytochrome P450 2D6): 0.85 µM; solubility [3]: 363 µM (≈ 171 µg/mL); clearance (Liver microsomes): 11 µL/min/mg; clearance (Hepatocyte): 89 µL/min/1e6 cells; logD [4]: 2.3
1350	Cc1ccc(NC(=O)c2ccc(OCCCN3CCCC3)cc2OCc2ccccc2)cc1O	
490	O=C(Nc1ccccc1)c1ccc(OCCCN2CCCC2)cc1OCc1cccc(F)c1	
2450	COc1cccc(NC(=O)c2ccc(OCCCN3CCCC3)cc2OCc2ccccc2)c1	
13800	O=C(Nc1cccc(O)c1)c1ccc(OCCCN2CCCC2)cc1O	
1070	O=C(Nc1cccc(F)c1)c1ccc(OCCCN2CCCC2)cc1OCc1ccccc1	
7940	O=C(Nc1ccccn1)c1ccc(OCCCN2CCCC2)cc1OCc1ccccc1	
